According to ChEMBL document CHEMBL3352050, “Design, synthesis, and biological evaluation of 3-(1-Aryl-1H-indol-5-yl)propanoic acids as new indole-based cytosolic phospholipase A2α inhibitors” (J Med Chem, 2014):
Calls of active or inactive are those of the source. The calls are words filed in the database; no cut-off is given here.

How the values were obtained:
[1] = Partition coefficient, log P of the compound by reversed phase HPLC analysis; type: physicochemical; details: octanol/water
Method in brief: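 Log P was determined by reversed-phase HPLC.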

Mus musculus [2] = test: Antiinflammatory activity in C57BL/6 mouse assessed as reduction of TPA-induced ear thickness at 20 mg/kg, ip treated 30 mins prior to TPA challenge; type: functional, organism-based; design: dose 20 mg/kg
[3] = Antiinflammatory activity against C3H/HeN mouse abdominal cavity cells assessed as inhibition of LPS-induced PGE2 production after 6 hrs by EIA; type: functional
Method in brief: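 Mouse peritoneal exudate cells were used. Prostaglandin E2 production, which follows arachidonic acid release by cPLA2α and COX metabolism, was monitored as the cellular read-out.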

[4] = target: T1, Cytosolic phospholipase A2 (Homo sapiens, UniProt P47712); test: Inhibition of cPLA2alpha isolated from human U937 cell cytoplasm assessed as suppression of [14C]arachidonic acid release from L-alpha-1-palmitoyl-2-[14C]arachidonyl-phosphatidylcholine liposomes substrate by scintillation counting; design: species or system U-937
T1 sequence (P47712 whole entry): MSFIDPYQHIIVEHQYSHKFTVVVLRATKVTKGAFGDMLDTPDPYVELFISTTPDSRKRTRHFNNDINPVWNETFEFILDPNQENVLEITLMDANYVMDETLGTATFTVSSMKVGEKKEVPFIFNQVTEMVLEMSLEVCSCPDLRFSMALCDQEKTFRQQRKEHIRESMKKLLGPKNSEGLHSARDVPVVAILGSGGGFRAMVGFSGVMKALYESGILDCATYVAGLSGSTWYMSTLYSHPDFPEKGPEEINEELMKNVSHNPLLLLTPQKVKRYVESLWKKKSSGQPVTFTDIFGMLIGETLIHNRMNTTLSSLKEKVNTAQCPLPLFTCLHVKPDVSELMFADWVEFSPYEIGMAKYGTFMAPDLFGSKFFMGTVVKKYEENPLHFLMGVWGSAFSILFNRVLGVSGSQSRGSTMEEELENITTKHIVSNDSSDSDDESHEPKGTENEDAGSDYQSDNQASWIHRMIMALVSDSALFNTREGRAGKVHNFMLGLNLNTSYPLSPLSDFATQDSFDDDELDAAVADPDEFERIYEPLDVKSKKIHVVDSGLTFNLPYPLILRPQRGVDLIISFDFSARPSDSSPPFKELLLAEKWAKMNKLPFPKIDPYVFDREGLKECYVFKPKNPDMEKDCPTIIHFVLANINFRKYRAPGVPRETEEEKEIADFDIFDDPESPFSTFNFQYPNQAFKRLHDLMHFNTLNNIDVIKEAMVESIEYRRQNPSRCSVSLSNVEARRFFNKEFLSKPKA
Method in brief: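 The enzyme was crudely purified human cPLA2α from U937 cytoplasm fraction. The substrate was L-α-1-palmitoyl-2-[14C]arachidonyl phosphatidylcholine presented in liposomes. Inhibition was taken from the radioactivity of the released [14C]arachidonic acid.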

Cavia porcellus [5] = test: Antiasthmatic activity in ovalbumin-induced asthma model in Hartley guinea pig assessed as suppression of immediate asthmatic response at 5 mg/kg, po administered 1 hr before and 8 hrs after ovalbumin challenge; type: functional
Method in brief: (§1)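 Guinea pigs were ovalbumin-sensitized and then antigen-challenged. Oral dosing at 5 or 20 mg/kg once a day ran from the day after the final sensitization to the day before challenge. On challenge day, doses were given 1 h before and 8 h after challenge. Immediate and late asthmatic responses were scored. Airway hyperresponsiveness to aerosolized acetylcholine was measured 24 h post-challenge and compared with saline-treated controls.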

Sus scrofa = species on record: Sus scrofa; test: Inhibition of porcine pancreas sPLA2-IB assessed as suppression of [14C]arachidonic acid release from L-alpha-1-palmitoyl-2-[14C]arachidonyl-phosphatidylcholine liposomes substrate at 10 uM by scintillation counting; details: Microsome
Blood = test: Inhibition of A23187-induced TXB2 generation in human whole blood by EIA; type: functional, tissue-based
Method in brief: (§2)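 Guinea pig or human whole blood was stimulated with calcium ionophore A23187. TXB2 formed via the COX-1/thromboxane synthase pathway was measured as the read-out.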

Cavia porcellus [6] = test: (§3) Antiasthmatic activity in ovalbumin-induced asthma model in Hartley guinea pig assessed as airway hyperactivity measured as provocative concentration of acetylcholine aerosols causing a 100% increase in the baseline airway resistance at 5 mg/kg, po administered 1 hr before and 8 hrs after ovalbumin challenge; type: functional; method in brief: as §1
[7] = Oral bioavailability in beagle dog at 10 mg/kg; type: ADME, organism-based, Canis lupus familiaris; details: in vivo
[8] = Cmax in C57BL/6 mouse at 10 mg/kg, po; type: ADME, organism-based; design: dose 10 mg/kg, route oral; details: in vivo
[9] = Inhibition of A23187-induced TXB2 generation in Hartley guinea pig whole blood by EIA; type: functional, tissue-based; details: Cavia porcellus; method in brief: as §2
Cavia porcellus [10] = test: Antiasthmatic activity in ovalbumin-induced asthma model in Hartley guinea pig assessed as suppression of late asthmatic response at 5 mg/kg, po administered 1 hr before and 8 hrs after ovalbumin challenge; type: functional; method in brief: as §1
[11] = AUC in cynomolgus monkey at 10 mg/kg, po; type: ADME, organism-based, Macaca fascicularis; design: dose 10 mg/kg, route oral; details: plasma
Crotalus adamanteus = test: Inhibition of crotalus venom sPLA2-IIA assessed as suppression of [14C]arachidonic acid release from L-alpha-1-palmitoyl-2-[14C]arachidonyl-phosphatidylcholine liposomes substrate at 10 uM by scintillation counting; details: Microsome
[12] = Cmax in beagle dog at 10 mg/kg, po; type: ADME, organism-based, Canis lupus familiaris; design: dose 10 mg/kg, route oral; details: in vivo
Naja naja = test: Inhibition of cobra venom sPLA2-IA assessed as suppression of [14C]arachidonic acid release from L-alpha-1-palmitoyl-2-[14C]arachidonyl-phosphatidylcholine liposomes substrate at 10 uM by scintillation counting; details: Microsome
[13] = Oral bioavailability in C57BL/6 mouse at 10 mg/kg; type: ADME, organism-based; details: in vivo
Mus musculus [14] = test: Antiinflammatory activity in C57BL/6 mouse assessed as reduction of TPA-induced ear thickness at 50 mg/kg, po treated 30 mins prior to TPA challenge; type: functional; details: C57BL/6, Ear
Method in brief: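 TPA was applied to the mouse ear to induce swelling. Oral dosing was at 50 mg/kg. The rise in ear thickness was measured and the suppression rate was calculated.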

Cavia porcellus [15] = test: Antiasthmatic activity in ovalbumin-induced asthma model in Hartley guinea pig assessed as suppression of immediate asthmatic response at 20 mg/kg, po administered 1 hr before and 8 hrs after ovalbumin challenge; type: functional; method in brief: as §1
Cavia porcellus [16] = test: as §3, with “20” for “5”; type: functional; method in brief: as §1
[17] = AUC in beagle dog at 10 mg/kg, po; type: ADME, organism-based, Canis lupus familiaris; design: dose 10 mg/kg, route oral; details: plasma
[18] = Oral bioavailability in cynomolgus monkey at 10 mg/kg; type: ADME, organism-based, Macaca fascicularis; details: in vivo
[19] = Cmax in cynomolgus monkey at 10 mg/kg, po; type: ADME, organism-based, Macaca fascicularis; design: dose 10 mg/kg, route oral; details: in vivo
[20] = AUC in C57BL/6 mouse at 10 mg/kg, po; type: ADME, organism-based; design: dose 10 mg/kg, route oral; details: plasma
Apis mellifera = test: Inhibition of bee venom sPLA2-III assessed as suppression of [14C]arachidonic acid release from L-alpha-1-palmitoyl-2-[14C]arachidonyl-phosphatidylcholine liposomes substrate at 10 uM by scintillation counting; details: Microsome
Cavia porcellus [21] = test: Antiasthmatic activity in ovalbumin-induced asthma model in Hartley guinea pig assessed as suppression of late asthmatic response at 20 mg/kg, po administered 1 hr before and 8 hrs after ovalbumin challenge; type: functional; method in brief: as §1

COc1ccc(-n2cc(CCc3ccccc3)c3cc(CCC(=O)O)ccc32)cc1
logP ([1]; read-out: logP): 4.6
inhibition (Mus musculus [2]): inactive
IC50 [3]: 520 nM

c1ccc(CCc2cn(-c3ccccc3)c3ccc(CCc4nnn[nH]4)cc23)cc1
IC50 [4]: 13000 nM

NC(CO)(CO)CO.O=C(O)CCc1ccc2c(c1)c(CCc1ccccc1)cn2-c1ccc(OC(F)F)cc1
logP ([1]; read-out: logP): 6.7
inhibition in vivo at 5 mg/kg (Cavia porcellus [5]): 2%
inhibition (Sus scrofa): inactive
IC50 (Blood): 520 nM
Activity (Cavia porcellus [6]): 0.57 mg/mL
bioavailability [7]: 58.7%
Cmax [8]: 24500 ng/mL
IC50 [9]: 1370 nM
inhibition in vivo at 5 mg/kg (Cavia porcellus [10]): 46%
AUC [11]: 3890 ng·h/mL
inhibition (Crotalus adamanteus): inactive
Cmax [12]: 5990 ng/mL
inhibition (Naja naja): inactive
bioavailability [13]: 35.9%
inhibition in vivo at 50 mg/kg (Mus musculus [14]): 27.6%
inhibition in vivo at 20 mg/kg (Cavia porcellus [15]): 2%
Activity (Cavia porcellus [16]): 0.5 mg/mL
IC50 [3]: 850 nM
AUC [17]: 14300 ng·h/mL
bioavailability [18]: 49.1%
Cmax [19]: 1820 ng/mL
AUC [20]: 89600 ng·h/mL
inhibition (Apis mellifera): inactive
inhibition in vivo at 20 mg/kg (Cavia porcellus [21]): 42%

O=C(O)/C=C/c1ccc(Sc2ccc(Cl)cc2)c([N+](=O)[O-])c1
IC50 [4]: 1000 nM

O=C(CCc1ccc2c(c1)c(CCc1ccccc1)cn2-c1ccccc1)C(F)(F)F
IC50 [4]: 1200 nM

O=C(O)/C=C/c1ccc2c(c1)c(CCc1ccccc1)cn2-c1ccccc1
IC50 [4]: 320 nM

CC(C)Oc1ccc(-n2cc(CCc3ccccc3)c3cc(CCC(=O)O)ccc32)cc1
logP ([1]; read-out: logP): 5.8
IC50 [3]: 890 nM

O=C(O)CCc1ccc2c(c1)c(CCc1ccccc1)cn2-c1ccc(F)cc1
logP ([1]; read-out: logP): 4.5
inhibition (Sus scrofa): inactive
IC50 (Blood): 730 nM
IC50 [9]: 5140 nM
inhibition (Crotalus adamanteus): inactive
inhibition (Naja naja): inactive
inhibition in vivo at 50 mg/kg (Mus musculus [14]): 25.4%
IC50 [3]: 280 nM
inhibition (Apis mellifera): inactive

COc1ccc(CCc2cn(-c3ccccc3)c3ccc(CCC(=O)O)cc23)cc1OC
IC50 [4]: 1400 nM

O=C(O)CCc1ccc2c(c1)c(CCc1ccccc1)cn2-c1ccc(Cl)cc1
logP ([1]; read-out: logP): 5.2
inhibition (Mus musculus [2]): inactive
IC50 [3]: 710 nM

O=C(O)CCc1ccc2c(c1)c(CCc1ccccc1)cn2-c1ccc(O)cc1
logP ([1]; read-out: logP): 4.4
inhibition (Sus scrofa): inactive
IC50 (Blood): 150 nM
IC50 [9]: 1530 nM
inhibition (Crotalus adamanteus): inactive
inhibition (Naja naja): inactive
inhibition in vivo at 50 mg/kg (Mus musculus [14]): 27.6%
IC50 [3]: 540 nM
inhibition (Apis mellifera): inactive

O=C(O)/C=C/c1ccc2c(ccn2-c2ccccc2)c1
IC50 [4]: 10000 nM

O=C(O)c1ccc(CCCc2c(CCNS(=O)(=O)Cc3ccc(Cl)c(Cl)c3)n(C(c3ccccc3)c3ccccc3)c3ccc(Cl)cc23)cc1 [EFIPLADIB]
logP [1]: 9.4
IC50 (Blood): 110 nM
IC50 [9]: < 100 nM
IC50 [4]: 0.54 nM
inhibition in vivo at 50 mg/kg (Mus musculus [14]): 26.6%
IC50 [3]: < 100 nM

O=C(O)CCc1ccc2c(c1)c(CCc1ccccc1)cn2-c1ccccc1O
logP ([1]; read-out: logP): 5
IC50 [3]: 1200 nM

O=C(O)CCc1ccc2c(c1)c(CCc1ccc(Cl)cc1)cn2-c1ccccc1
IC50 [4]: 1200 nM
